Key:
DTC = conditions: study of 20 patients; cited from earlier work
[1] = test system: thyroid cancer cell lines and xenograft models; conditions: preclinical studies in DTC; cited from earlier work
[2] = Plasma pharmacokinetics in DTC expansion cohort; type: in vivo, human; conditions: steady-state trough
In short: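 Oral once-daily dosing in patients, 28-day cycles. The VEGFR inhibitor was profiled over 0–24 h after the first dose (C1D1). Troughs for both drugs were taken on C1D15 and at the second biopsy (C2D1 ± 48 h). Plasma was acetonitrile-extracted and run by positive-ESI LC-MS/MS: MEK inhibitor range 1–200 ng/mL; VEGFR inhibitor range 0.010–1 μg/mL, with 1:100 dilution up to 100 μg/mL. Noncompartmental analysis: Cmax observed, AUC by linear trapezoidal rule, Css,min averaged from both troughs.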

[3] = test system: progressive radioiodine refractory DTC; conditions: cited from earlier work

## Cn1cnc2c(F)c(Nc3ccc(Br)cc3Cl)c(C(=O)NOCCO)cc21 [Selumetinib]
DTC
  PRs, patients: five
  stable disease, patients: three

## Cc1ccc(Nc2nccc(N(C)c3ccc4c(C)n(C)nc4c3)n2)cc1S(N)(=O)=O [pazopanib]
[1]
  effect on p-ERK: paradoxical upregulation of p-ERK
[2]; pazopanib 800 mg with trametinib 2 mg daily
  Css,min: 33800 ± 17300 ng/mL
[3]; 5/11 patients as printed
  PR rate, papillary thyroid cancer: 33%
[3]; 8/11
  PR rate, follicular thyroid cancer: 73%
[3]; single-agent pazopanib, DTC overall
  RECIST partial response (PR) rate: 49%
[3]; single-agent pazopanib
  median PFS: 360 days

## CC(=O)Nc1cccc(-n2c(=O)n(C3CC3)c(=O)c3c(Nc4ccc(I)cc4F)n(C)c(=O)c(C)c32)c1 [trametinib]
[2]; trametinib 2 mg with pazopanib 800 mg daily
  Css,min: 18.7 ± 6.6 ng/mL

— publication PMC7038784 (Clinical cancer research : an official journal of the …, 2019)
